Data on eight compounds can be found in ChEMBL document CHEMBL1125163, “Evolution of a series of peptidoleukotriene antagonists: synthesis and structure-activity relationships of 1,6-disubstituted indoles and indazoles” (J Med Chem, 1990).

For data set [1], the species on record is Cavia porcellus. The data set is described as follows: Percent inhibition of the LTE4- induced contraction of guinea pig tracheal spirals at the concentration of 5 uM; Not significant. The data set is classed as functional. The settings on record: Trachea. In a few lines: (§1)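 Guinea pig trachea cut into spiral strips, each trachea split into paired sections. Tissue bath at 37 °C in modified Krebs buffer gassed with 95% O2/5% CO2, 2 g resting tension, 60 min stabilization. After reproducible responses to 10 nM LTE4, compound was added for 10 min, then LTE4 challenge repeated. Percent inhibition is the 2nd vs 3rd response, adjusted by subtracting the vehicle-treated paired section. Paired t test, p < 0.05.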

The species named for data set [2] is Cavia porcellus. Kind of data set: Percent inhibition of the LTE4- induced contraction of guinea pig tracheal spirals at the concentration of 1.0 uM; Not significant. Type of data set: functional. The conditions noted are these: Trachea. In a few lines:
as §1

The species named for data set [3] is Cavia porcellus. Kind of data set: Percent inhibition of the LTE4- induced contraction of guinea pig tracheal spirals at the concentration of 0.33 uM. The conditions noted are these: Trachea. Type of data set: functional. The method, boiled down:
as §1

The species entered for data set [4] is Cavia porcellus. The data set is described as follows: (§2) Percent inhibition of the BaCl2 - induced contraction of guinea pig tracheal spirals at concentration of 100 uM; Not significant. Type of data set: functional. The settings on record: Trachea. In a few lines: (§3)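 Guinea pig tracheal strips contracted with barium chloride. Compound was tested at 100 µM, and the read-out is percent inhibition of the BaCl2-induced contraction.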

Data set [5] in a line: Selectivity ratio of the compound. The data set is classed as functional.
The species named for data set [6] is Cavia porcellus. The data set is described as follows: Percent inhibition of the LTE4- induced contraction of guinea pig tracheal spirals at concentration of 5 uM. Type of data set: functional. The settings on record: Trachea. In a few lines: as §1
A short description of data set [7]: pKB value of the compound. In a few lines:
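Guinea pig tracheal strips at 37 °C in Krebs buffer. Cumulative LTE4 concentration-response curves were built in log increments, with responses expressed as % of the maximum to 30 µM carbachol. Antagonist was incubated 30 min before the curve, with vehicle on paired controls. EC50 came from linear regression. KB = [antagonist]/(dose ratio − 1) by the Furchgott method. One curve per tissue.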

For data set [8], the species on record is Cavia porcellus. The data set is described as follows: Percent inhibition of the BaCl2 - induced contraction of guinea pig tracheal spirals at concentration of 100 uM. The data set is classed as functional. The conditions noted are these: Trachea. In a few lines: as §3
For data set [9], the system named is Cavia porcellus. Kind of data set: Percent protection was determined from the time delay to the onset of dyspnea compared to that of control guinea pig at a concentration of 126 uM/kg. The data set is classed as functional. In a few lines:
(§4)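 Conscious guinea pigs were pretreated ip with indomethacin (10 mg/kg) and propranolol (5 mg/kg). Compound was given orally in poly(ethylene glycol) 60 min before challenge with aerosolized 60 µM LTD4 for up to 5 min. End point was labored abdominal breathing, scored blind. % protection = (drug time − mean control time)/(max aerosol time − mean control time) × 100, with at least two vehicle animals per run.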

The species named for data set [10] is Cavia porcellus. Kind of data set: Percent inhibition of the LTE4- induced contraction of guinea pig tracheal spirals at the concentration of 0.5 uM. The data set is classed as functional. The conditions noted are these: Trachea. The method, boiled down: as §1
The species named for data set [11] is Cavia porcellus. The data set is described as follows: Percent inhibition of the LTE4- induced contraction of guinea pig tracheal spirals at the concentration of 0.1 uM. Type of data set: functional. The conditions noted are these: Trachea. In a few lines:
as §1

For data set [12], the system named is Cavia porcellus. The data set is described as follows: Percent protection was determined from the time delay to the onset of dyspnea compared to that of control guinea pig at a concentration of 100 uM/kg. Type of data set: functional. In a few lines:
as §4

The species entered for data set [13] is Cavia porcellus. Described as §2. The data set is classed as functional. The settings on record: Trachea. In a few lines: as §3

Each structure is given as a SMILES string. Calls of active or inactive are those of the source. No cut-off for these calls is given here.

As a reminder, the inhibition is the change of the read-out against control, counted positive when it falls. As to `CCCCCCCCCCCC(=O)Nc1ccc2ccn(Cc3ccc(C(=O)O)cc3OC)c2c1`, the inhibition entry in the data set filed under Cavia porcellus [1] is “inactive”. On to `COc1cc(C(=O)O)ccc1Cn1ccc2ccc(NC(=O)OC3CCCCC3)cc21`, for which the inhibition entry in the data set listed under Cavia porcellus [2] is “inactive”.

Regarding `CCCCC(CC)C(=O)Nc1ccc2cnn(Cc3ccc(C(=O)O)cc3OC)c2c1` (stereo not given), in the data set listed under Cavia porcellus [3], testing at 0.33 µM gave an inhibition of 56%. For the same compound, in the data set filed under Cavia porcellus [4], the inhibition result was “inactive”.

In general, pKB refers to −log10 of the KB, conventionally taken in molar units. A lower pKB goes with a high KB. As to `CCCCCC(=O)Nc1ccc2ccn(Cc3ccc(C(=O)O)cc3OC)c2c1`, in data set [5], the Selectivity ratio was determined as 100. This compound also displayed an inhibition at 5 µM in the data set listed under Cavia porcellus [6] of 70%. For the same compound, in data set [7], the pKB turned out to be 6.

`CCCCOC(=O)Nc1ccc2cnn(Cc3ccc(C(=O)O)cc3OC)c2c1` had an inhibition at 100 µM in the data set filed under Cavia porcellus [8] of 41%. In addition, the inhibition at 0.33 µM in the data set listed under Cavia porcellus [3] is 56%. In the data set on Cavia porcellus [9], this compound registered a Protection of 33%.

Turning to `CCCCOC(=O)Nc1ccc2ccn(Cc3ccc(C(=O)O)cc3OC)c2c1`, at 0.5 µM the inhibition in the data set listed under Cavia porcellus [10] was 54%. `COc1cc(C(=O)O)ccc1Cn1ccc2ccc(NC(=O)OC3CCCC3)cc21`: testing at 0.1 µM in the data set listed under Cavia porcellus [11] gave an inhibition of 61%. In the data set with Cavia porcellus [12], this compound had a Protection of 23%. On to `CCC(C(=O)Nc1ccc2cnn(Cc3ccc(C(=O)O)cc3OC)c2c1)c1ccccc1` (stereo not given), for which the inhibition entry in the data set listed under Cavia porcellus [13] was “inactive”. Moreover, in the data set listed under Cavia porcellus [3], at 0.33 µM the inhibition was 30%.
